ChEMBL document CHEMBL2010771, “Studies toward novel peptidomimetic inhibitors of thioredoxin-thioredoxin reductase system” (J Med Chem, 2012)
Activity calls are given as the source filed them. The calls are words filed in the database; no cut-off is given here.

How the values were obtained:
[1] = Inhibition of human recombinant Trx1/TrxR assessed as reduction in number of free thiols from reduced insulin after 30 mins by insulin reduction assay
Summary of the method: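 At least seven compound concentrations. Incubated 30 min at 37 °C, stopped with 8 mM DTNB in 8 M guanidine HCl, A412. IC50 from four-parameter logistic fit. Triplicates, mean ± SD, n ≥ 3.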

EMT6 [2] = test: Cytotoxicity against mouse EMT6 cells after 72 hrs by crystal violet staining; format: functional; conditions: EMT6, 72 h, read-out: LD50 (the source's name)
[3] = Cytotoxicity against mouse PancO2 cells after 72 hrs by crystal violet staining; format: functional; conditions: read-out: LD50 (the source's name)
EMT6 [4] = test: Antitumor activity against mouse EMT6 cells allografted in BALB/c mouse assessed as prolongation of host survival time at 80 mg/kg, ip qd for 7 days; format: functional, organism-based; design: dose 80 mg/kg
Summary of the method: (§1)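 BALB/c mice, 8−12 weeks old, inoculated sc with 3.5 × 10^5 EMT6 cells into the depilated right thigh. Intraperitoneal dosing in DMSO began on day 7, when tumors reached a longer diameter of 5−7 mm, and was given daily. Controls received ip DMSO. Tumor volume was followed by calipers as longer × shorter²/2. Survival and body weight were monitored.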

[5] = biological target: T1, Thioredoxin (Homo sapiens) (UniProt P10599); test: Inhibition of human recombinant Trx-1 expressed in Escherichia coli after 30 to 90 mins preincubation by insulin reduction assay in presence of thioredoxin reductase
T1 sequence (whole entry): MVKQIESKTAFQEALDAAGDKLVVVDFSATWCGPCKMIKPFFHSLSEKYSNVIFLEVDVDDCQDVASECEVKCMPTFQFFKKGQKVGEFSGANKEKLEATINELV
Summary of the method: (§2)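 Human recombinant His-tagged Trx purified by Ni affinity and gel filtration, then dialyzed free of DTT. Trx was prereduced with TrxR and NADPH for 20 min, then preincubated with compound (2.5−20 μM) for 0−90 min at 37 °C. Reaction ran 30 min at 37 °C in Tris-HCl/EDTA pH 7.6. DTNB stop, A412. Triplicates, SD.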

[6] = biological target: T1, Thioredoxin (Homo sapiens); test: Binding affinity to human recombinant Trx-1 expressed in Escherichia coli by mass spectrometry analysis
[7] = Chemical stability of the compound in 0.01 M PBS buffer at pH 7.4 after 7 days by RP-HPLC analysis; format: physicochemical; conditions: pH 7.4, 168 h
Summary of the method: (§3)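 Stock in DMSO (5 mg/mL) diluted about 100-fold into 0.01 M PBS pH 7.4 prewarmed to 37 °C, then held at 37 °C for up to 7 days. At each time point, 100 μL aliquots were mixed with 200 μL ethanol, chilled at 4 °C for 15 min, centrifuged and stored at −20 °C. Samples were quantified by RP-HPLC (C18, acetonitrile/water, 230 nm) against standard curves of at least five dilutions. Triplicates, n = 3.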

[8] = biological target: T1, Thioredoxin (Homo sapiens); test: Inhibition of thioredoxin in human HeLa cells cotransfected with p-NFkB-luc assessed as inhibition of TNF/IFN-gamma-induced activation of NF-kB after 6 hrs by luciferase reporter assay; format: cell-based
Summary of the method: (§4)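 HeLa cells nucleofected with 2 μg NF-κB- or AP-1-luciferase plasmid plus CMV-Renilla, then cultured 48 h. NF-κB: TNF (10 ng/mL) + IFN-γ (100 U) together with compound for 6 h. AP-1: 4 h in medium without FBS or antibiotics, then ionomycin (1 μM) together with compound for 6 h. Dual-luciferase read-out, firefly normalized to Renilla. Triplicates, n ≥ 3, Student's t test.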

[9] = Chemical stability of the compound in 0.01 M PBS buffer at pH 7.4 after 5 hrs by RP-HPLC analysis; format: physicochemical; conditions: read-out: Stability; summary of the method: as §3
[10] = biological target: T1, Thioredoxin (Homo sapiens); test: Inhibition of thioredoxin in human HeLa cells cotransfected with p-AP1-luc assessed as inhibition of ionomycin-induced AP-1 promoter activity after 6 hrs by luciferase reporter assay; format: cell-based; summary of the method: as §4
[11] = Chemical stability of the compound in 0.01 M PBS buffer at pH 7.4 after 4 days by RP-HPLC analysis; format: physicochemical; conditions: pH 7.4, 96 h; summary of the method: as §3
[12] = Cytotoxicity against human PBMC cells after 72 hrs by XTT assay; format: cell-based; conditions: read-out: LD50
Summary of the method: (§5)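 hPBMC were isolated from healthy donors on Histopaque 1077 and kept in RPMI. Bone marrow came from female BALB/c mice and was cultured in Iscove's medium with 10% FBS and 100 U IL-3. After compound exposure, cells got XTT at 0.3 mg/mL for 4 h, read at A490 against 690 nm. Viability is % of DMSO controls; n ≥ 3.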

CT26 = test: Cytotoxicity against wild type mouse CT26 cells after 72 hrs by crystal violet staining; format: functional; conditions: CT26, 72 h, read-out: LD50 (the source's name)
[13] = biological target: Thioredoxin reductase (Homo sapiens) (UniProt Q16881+Q9NNW7+Q86VQ6); conditions: 2.5 to 20 uM
T-24 = test: Cytotoxicity against human T24 cells after 72 hrs by crystal violet staining; format: functional; conditions: T-24, 72 h, read-out: LD50 (the source's name)
[14] = Solubility of the compound in biological media; format: ADME
Mus musculus [15] = test: Toxicity in mouse EMT6 cells allografted BALB/c mouse assessed as mortality at 40 to 80 mg/kg, ip qd for 7 days; format: organism-based; design: dose 40-80 mg/kg, route intraperitoneal; conditions: in vivo, 168 h; summary of the method: as §1
[16] = biological target: T1, Thioredoxin (Homo sapiens); test: Inhibition of human recombinant Trx-1 expressed in Escherichia coli at 2.5 to 20 uM by insulin reduction assay in presence of thioredoxin reductase; conditions: TDE = time-dependent effect; summary of the method: as §2
[17] = Cytotoxicity against mouse MEF cells; format: cell-based; conditions: read-out: LD50 (the source's name)
Summary of the method: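 Fibroblasts came from BALB/c embryos at E13.5 by 0.2% trypsin digestion at 37 °C for 10 min and were cultured in DMEM. Viability is % of solvent controls with DMSO ≤1%; n ≥ 3.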

[18] = Cytotoxicity against mouse B78 cells after 72 hrs by crystal violet staining; format: functional; conditions: B78, 72 h, read-out: LD50 (the source's name)
[19] = Cytotoxicity against mouse bone marrow cells after 72 hrs by XTT assay; format: cell-based, Bone marrow cell; conditions: read-out: LD50; summary of the method: as §5
Raji [20] = test: Cytotoxicity against human Raji cells after 72 hrs by MTT assay; format: functional; conditions: read-out: LD50 (the source's name)
Summary of the method: (§6)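 Suspension cells were grown in RPMI-1640 with 10% heat-inactivated FBS and exposed to compound for 72 h with DMSO ≤1%. MTT (5 mg/mL solution) was added for 4 h, then plates were centrifuged, cells lysed in DMSO and read at A570. Viability is % of solvent controls, background-corrected; n ≥ 3.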

[21] = biological target: T1, Thioredoxin (Homo sapiens); test: Inhibition of thioredoxin in human HeLa cells assessed as decrease of H2O2 scavenging activity by measuring CM-H2DCFDA fluorescence at 10 uM after 4 hrs by flow cytometeric analysis; format: cell-based
Summary of the method: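 HeLa cells treated 4 h with 10 or 20 μM compound, then trypsinized and resuspended in PBS. H2O2 added to 1 mM final for 10 min, then 1 μL of 5 mM CM-H2DCFDA for 15 min at 37 °C. Cells washed twice and 10^4 cells analyzed by flow cytometry. Triplicates, n = 3, Student's t test.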

Raji [22] = test: Induction of Trx protein expression in human Raji cells at 10 to 20 uM after 4 to 8 hrs by Western blot analysis; format: functional, cell-based
Summary of the method: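 Raji cells exposed to compound for 4 and 8 h, washed and lysed in 0.1% NP40 with protease inhibitors. Equal protein (BCA) run on 15% SDS-PAGE and blotted to nitrocellulose, blocked in TBST with 5% BSA. Probed overnight with rabbit anti-thioredoxin and mouse anti-tubulin, then HRP secondaries for 45 min. ECL luminol/coumaric acid detection.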

Ramos = test: Cytotoxicity against human Ramos cells after 72 hrs by MTT assay; format: functional; conditions: read-out: LD50 (the source's name); summary of the method: as §6
K562 = test: Cytotoxicity against human K562 cells after 72 hrs by MTT assay; format: functional; conditions: K562, 72 h, read-out: LD50 (the source's name); summary of the method: as §6
EMT6 [23] = test: Antitumor activity against mouse EMT6 cells allografted in BALB/c mouse assessed as reduction in tumor growth at 80 mg/kg, ip qd for 7 days; format: functional, organism-based; design: dose 80 mg/kg
Summary of the method: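 BALB/c mice (8−12 wk) inoculated s.c. with 3.5 × 10^5 EMT6 cells into the depilated right thigh. Controls received DMSO ip. Tumor volume measured by calipers as (longer diameter) × (shorter diameter)²/2. Survival also recorded.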

Raji [24] = test: Inhibition of Trx1/TrxR in human Raji cells after 4 hrs by insulin reduction assay; format: cell-based
Summary of the method: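 Raji cells incubated with compound for 4 h, washed three times with PBS and lysed in 0.1% NP40 with protease inhibitors. Protein measured by BCA. Trx activity determined in 10 μg of total protein by kit insulin reduction with TrxR/NADPH for 20 min at 37 °C, then DTNB/guanidine stop and A412. Triplicates, n = 3, SD.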

Raji [25] = test: Induction of Trx mRNA expression in human Raji cells at 5 to 10 uM after 4 to 24 hrs by RT-PCR analysis; format: functional, cell-based
Mus musculus [26] = test: Toxicity in mouse EMT6 cells allografted BALB/c mouse assessed as change in body weight at 40 to 80 mg/kg, ip qd for 7 days; format: organism-based; design: dose 40-80 mg/kg, route intraperitoneal; conditions: in vivo, 168 h; summary of the method: as §1

CC(C)C[C@@H](C(=O)NCC(=O)OCc1ccccc1)N(Cc1ccccc1)C(=O)C(CI)CI
IC50 [1]: > 50 µM

C=C(CI)C(=O)N(Cc1ccccc1)[C@@H](CC(C)C)C(=O)NCC(=O)OCc1ccccc1
CC50 (EMT6 [2]): > 50 µM | CC50 [3]: > 50 µM | IC50 [1]: 3.9 µM

C=C(CBr)C(=O)N(Cc1ccccc1)[C@@H](CC(C)C)C(=O)NCC(=O)OCc1ccccc1
CC50 (EMT6 [2]): > 50 µM | CC50 [3]: > 50 µM | IC50 [1]: 10 µM

C=C(CBr)C(=O)OC [METHYL BROMOMETHYL ACRYLATE]
CC50 (EMT6 [2]): > 50 µM | CC50 [3]: > 50 µM | IC50 [1]: 0.44 µM

CC(C)C[C@@H](C(=O)NCC(=O)OCc1ccccc1)N(Cc1ccccc1)C(=O)C(CBr)CBr
IC50 [1]: > 50 µM

COC(=O)C(C)(CBr)CBr
IC50 [1]: > 50 µM

C=C(C)C(=O)N(Cc1ccccc1)[C@@H](CC(C)C)C(=O)NCC(=O)OCc1ccccc1
CC50 (EMT6 [2]): > 50 µM | CC50 [3]: > 50 µM | IC50 [1]: > 50 µM

C=C(CBr)C(=O)N(Cc1ccc(OC)cc1OC)[C@@H](CC(C)C)C(=O)NCC(=O)OCC
CC50 (EMT6 [2]): > 50 µM | CC50 [3]: > 50 µM | IC50 [1]: 8.9 µM

C=C(COC(=O)c1c(C(F)(F)F)cccc1C(F)(F)F)C(=O)N[C@@H](CC(C)C)C(=O)NCC(=O)OCC
Survival (EMT6 [4]): Active | inhibition [5]: Dose-dependent effect | Activity [6]: Active | CC50 (EMT6 [2]): 5.2 µM | Stability [7]: Unstable | inhibition [8]: Active | remaining at 5 h [9]: 20% | inhibition [10]: Active | Stability [11]: Stable | CC50 at 72 h [12]: > 25 µM | CC50 (CT26): 3.3 µM | inhibition [13]: tde | CC50 (T-24): 5.6 µM | solubility [14]: soluble | Activity (Mus musculus [15]): Non-toxic | inhibition [16]: tde | CC50 [17]: 2.9 µM | CC50 [18]: 4.3 µM | CC50 at 72 h [19]: > 12.5 µM | CC50 [3]: 3.8 µM | IC50 [1]: 3.3 µM | CC50 (Raji [20]): 3.7 µM | inhibition [21]: Active | Activity (Raji [22]): Active | CC50 (Ramos): 3.7 µM | CC50 (K562): 4 µM | growth inhibition (GI) (EMT6 [23]): Active | inhibition (Raji [24]): Active | Activity (Raji [25]): Active | Activity (Mus musculus [26]): Non-toxic
